Active and inactive are the calls of the source. The calls are words filed in the database; no cut-off is given here.
Tests used:
[1] = molecular target: T1, Neuronal acetylcholine receptor; alpha4/beta2 (Homo sapiens, UniProt P17787+P43681); test: Agonist activity at human nAChR alpha4beta2 expressed in HEK ts201 cells assessed as increase in calcium mobilization at 30 uM measured every 1.5 sec by fluorescence analysis; assay type: functional, cell-based
[2] = molecular target: T2, Neuronal acetylcholine receptor; alpha3/beta4 (Homo sapiens, UniProt P30926+P32297); test: Agonist activity at human nAChR alpha3beta4 expressed in HEK ts201 cells assessed as increase in calcium mobilization at 30 uM measured every 1.5 sec by fluorescence analysis; assay type: functional, cell-based
T2 sequence (P30926 whole entry): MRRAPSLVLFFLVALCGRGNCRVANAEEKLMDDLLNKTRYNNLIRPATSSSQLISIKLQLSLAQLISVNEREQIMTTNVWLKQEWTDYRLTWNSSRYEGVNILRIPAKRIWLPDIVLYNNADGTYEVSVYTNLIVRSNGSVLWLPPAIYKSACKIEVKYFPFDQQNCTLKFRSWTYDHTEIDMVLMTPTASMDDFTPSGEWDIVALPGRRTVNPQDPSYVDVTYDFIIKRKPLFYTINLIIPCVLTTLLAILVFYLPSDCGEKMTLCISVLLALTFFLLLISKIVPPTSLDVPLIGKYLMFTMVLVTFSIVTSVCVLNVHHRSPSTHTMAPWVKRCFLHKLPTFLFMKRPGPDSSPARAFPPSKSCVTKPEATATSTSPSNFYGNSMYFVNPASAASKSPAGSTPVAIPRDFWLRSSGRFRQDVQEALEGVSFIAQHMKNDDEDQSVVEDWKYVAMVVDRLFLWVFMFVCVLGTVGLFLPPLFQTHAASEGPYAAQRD
T2 sequence (P32297 whole entry): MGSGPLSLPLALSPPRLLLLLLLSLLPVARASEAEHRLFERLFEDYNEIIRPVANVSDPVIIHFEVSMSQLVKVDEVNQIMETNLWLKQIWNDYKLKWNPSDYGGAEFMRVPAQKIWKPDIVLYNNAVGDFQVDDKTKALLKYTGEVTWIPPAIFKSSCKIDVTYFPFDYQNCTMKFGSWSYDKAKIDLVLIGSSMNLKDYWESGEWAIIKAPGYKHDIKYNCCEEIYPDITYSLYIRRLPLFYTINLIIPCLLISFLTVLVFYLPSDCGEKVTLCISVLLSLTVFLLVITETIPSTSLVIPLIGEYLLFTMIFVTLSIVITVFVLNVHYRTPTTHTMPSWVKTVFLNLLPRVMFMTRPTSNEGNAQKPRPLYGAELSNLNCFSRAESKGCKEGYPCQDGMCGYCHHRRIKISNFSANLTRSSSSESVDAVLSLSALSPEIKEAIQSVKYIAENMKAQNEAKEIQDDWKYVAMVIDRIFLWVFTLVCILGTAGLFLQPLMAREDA

[3] = molecular target: T1, Neuronal acetylcholine receptor; alpha4/beta2; test: Negative allosteric modulation of human nAChR alpha4beta2 expressed in HEK ts201 cells assessed as inhibition of epibatidine-induced calcium mobilization measured every 1.5 sec by fluorescence analysis; assay type: cell-based
How it was run: (§1)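 HEK ts201 cells stably expressing human α4β2 or α3β4 nAChRs were plated on poly-L-ornithine-coated wells at 2.0–2.3 × 10^5 cells/well and used ~24 h later. They were washed with HEPES-buffered Krebs and loaded with 50% Calcium 5 NW dye for 1 h at 24 °C in the dark. Test compound was given at 6 concentrations across 0.1–100 µM, with final DMSO 1% at the top concentration. The agonist was 1 µM epibatidine, and fluorescence (ex 485/em 525 nm) was read every ~1.5 s.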

[4] = molecular target: T2, Neuronal acetylcholine receptor; alpha3/beta4; test: Negative allosteric modulation of human nAChR alpha3beta4 expressed in HEK ts201 cells assessed as inhibition of epibatidine-induced calcium mobilization measured every 1.5 sec by fluorescence analysis; assay type: cell-based; how it was run: as §1
[5] = molecular target: T2, Neuronal acetylcholine receptor; alpha3/beta4; test: Negative allosteric modulation of human nAChR alpha3beta4 expressed in HEK ts201 cells assessed as decrease in epibatidine-induced calcium mobilization up to 100 uM measured every 1.5 sec by fluorescence analysis; assay type: cell-based; how it was run: as §1
[6] = molecular target: T1, Neuronal acetylcholine receptor; alpha4/beta2; test: Negative allosteric modulation of human nAChR alpha4beta2 expressed in HEK ts201 cells assessed as decrease in epibatidine-induced calcium mobilization up to 100 uM measured every 1.5 sec by fluorescence analysis; assay type: cell-based; how it was run: as §1
[7] = molecular target: T1, Neuronal acetylcholine receptor; alpha4/beta2; test: Relative selectivity, ratio of IC50 for human nAChR alpha3beta4 expressed in HEK ts201 cells to IC50 for human nAChR alpha4beta2 expressed in HEK ts201 cells; assay type: cell-based
[8] = molecular target: T1, Neuronal acetylcholine receptor; alpha4/beta2; test: Negative allosteric modulation of human nAChR alpha4beta2 expressed in HEK ts201 cells assessed as inhibition of epibatidine-induced calcium mobilization at 0.1 to 100 uM measured every 1.5 sec by fluorescence analysis; assay type: cell-based; how it was run: as §1
[9] = molecular target: T2, Neuronal acetylcholine receptor; alpha3/beta4; test: Negative allosteric modulation of human nAChR alpha3beta4 expressed in HEK ts201 cells assessed as inhibition of epibatidine-induced calcium mobilization at 0.1 to 100 uM measured every 1.5 sec by fluorescence analysis; assay type: cell-based; how it was run: as §1
[10] = molecular target: T1, Neuronal acetylcholine receptor; alpha4/beta2; test: Noncompetitive inhibition of human nAChR alpha4beta2 expressed in HEK ts201 cells assessed as inhibition of epibatidine-induced calcium mobilization at 30 uM measured every 1.5 sec by fluorescence analysis; assay type: cell-based
How it was run: (§2)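 Epibatidine concentration-response curves were run with and without 30 µM modulator in HEK ts201 cells expressing human α4β2 or α3β4 nAChRs. Cells were loaded with Calcium 5 NW dye for 1 h at 24 °C in HEPES-buffered Krebs, and fluorescence (ex 485/em 525 nm) was monitored every ~1.5 s.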

[11] = molecular target: T2, Neuronal acetylcholine receptor; alpha3/beta4; test: Noncompetitive inhibition of human nAChR alpha3beta4 expressed in HEK ts201 cells assessed as inhibition of epibatidine-induced calcium mobilization at 30 uM measured every 1.5 sec by fluorescence analysis; assay type: cell-based; how it was run: as §2

T1 sequence (P17787 whole entry): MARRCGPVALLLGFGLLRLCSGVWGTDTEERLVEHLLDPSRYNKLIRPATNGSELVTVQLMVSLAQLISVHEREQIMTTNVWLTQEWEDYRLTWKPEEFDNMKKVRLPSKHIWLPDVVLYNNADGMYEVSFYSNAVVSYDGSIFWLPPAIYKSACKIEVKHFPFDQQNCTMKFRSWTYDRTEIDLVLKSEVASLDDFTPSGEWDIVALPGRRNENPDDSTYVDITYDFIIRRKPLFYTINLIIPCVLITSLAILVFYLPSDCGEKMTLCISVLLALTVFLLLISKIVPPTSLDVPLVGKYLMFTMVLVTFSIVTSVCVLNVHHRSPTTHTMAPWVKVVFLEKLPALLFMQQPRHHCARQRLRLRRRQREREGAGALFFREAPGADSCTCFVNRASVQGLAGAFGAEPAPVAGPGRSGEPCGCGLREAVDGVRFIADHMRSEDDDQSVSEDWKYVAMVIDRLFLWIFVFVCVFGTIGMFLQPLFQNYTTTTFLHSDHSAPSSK
T1 sequence (P43681 whole entry): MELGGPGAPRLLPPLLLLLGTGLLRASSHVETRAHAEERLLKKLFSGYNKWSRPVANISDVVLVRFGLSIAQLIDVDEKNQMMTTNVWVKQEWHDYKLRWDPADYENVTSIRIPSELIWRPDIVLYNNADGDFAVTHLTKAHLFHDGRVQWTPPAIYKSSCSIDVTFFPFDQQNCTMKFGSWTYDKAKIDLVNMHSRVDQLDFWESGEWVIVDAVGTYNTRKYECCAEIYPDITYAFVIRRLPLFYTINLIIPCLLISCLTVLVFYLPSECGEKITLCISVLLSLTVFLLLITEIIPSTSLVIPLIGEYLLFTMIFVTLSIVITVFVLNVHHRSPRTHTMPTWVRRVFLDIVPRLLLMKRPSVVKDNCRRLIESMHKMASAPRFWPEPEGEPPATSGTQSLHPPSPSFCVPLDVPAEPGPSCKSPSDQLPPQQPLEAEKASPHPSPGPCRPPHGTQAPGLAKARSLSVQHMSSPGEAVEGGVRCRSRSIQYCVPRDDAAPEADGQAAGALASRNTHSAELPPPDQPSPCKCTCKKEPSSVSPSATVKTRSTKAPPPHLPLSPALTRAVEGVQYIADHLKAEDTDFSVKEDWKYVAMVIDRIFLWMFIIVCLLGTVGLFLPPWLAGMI

| SMILES | Activity [1] | Activity [2] | IC50 [3] | IC50 [4] | further results |
| --- | --- | --- | --- | --- | --- |
| O=C(CN1CCN(S(=O)(=O)c2ccccc2F)CC1)Oc1ccccc1-c1ccccc1 | inactive | inactive | 20.9 µM | 23.5 µM |  |
| O=C(CN1CCN(S(=O)(=O)c2ccccc2)CC1)Nc1ccccc1F | inactive | inactive | 4.1 µM | 4.6 µM |  |
| COc1ccc(S(=O)(=O)N2CCN(CC(=O)Nc3ccc(F)cc3)CC2)cc1 | inactive | inactive | 23.6 µM | 17.1 µM |  |
| O=C(CN1CCN(S(=O)(=O)c2ccc(F)cc2)CC1)Oc1ccccc1-c1ccccc1 | inactive | inactive | 12.2 µM | 23.8 µM |  |
| O=C(CN1CCN(S(=O)(=O)c2cccnc2)CC1)Nc1cc[nH]n1 | inactive | inactive |  |  |  |
| O=C(CN1CCN(S(=O)(=O)c2ccccc2F)CC1)Nc1ccn[nH]1 |  |  |  |  | IC50 [5]: > 100 µM; IC50 [6]: > 100 µM |
| COc1ccc(NC(=O)CN2CCN(S(=O)(=O)c3cccnc3)CC2)cc1 | inactive | inactive |  | 95 µM | IC50 [6]: > 100 µM |
| O=C(CN1CCN(S(=O)(=O)c2ccccc2F)CC1)Nc1ccccc1F | inactive | inactive |  |  | Ratio IC50 [7]: 12 |
| O=C(CN1CCN(S(=O)(=O)c2ccc(F)cc2)CC1)Nc1ccc2[nH]ncc2c1 | inactive | inactive |  |  |  |
| O=S(=O)(c1ccc(F)cc1)N1CCNCC1 |  |  |  |  | Activity [8]: inactive; Activity [9]: inactive |
| O=C(CN1CCN(S(=O)(=O)c2ccc(F)cc2)CC1)Nc1ccccc1F | inactive | inactive |  |  | inhibition [10]: Active; inhibition [11]: Active |
| O=C(CN1CCN(S(=O)(=O)c2cccnc2)CC1)Nc1ccccc1F | inactive | inactive | 20.3 µM | 49.6 µM |  |

Continued, in another order:

| Activity [1] | Activity [2] | IC50 [3] | IC50 [4] | SMILES | further results |
| --- | --- | --- | --- | --- | --- |
| inactive | inactive |  |  | O=C(CN1CCN(S(=O)(=O)c2ccc(F)cc2)CC1)Nc1ccc(F)cc1 |  |
| inactive | inactive |  |  | COc1ccc(NC(=O)CN2CCN(S(=O)(=O)c3ccc(F)cc3)CC2)cc1 |  |
| inactive | inactive |  |  | O=C(CN1CCN(S(=O)(=O)c2ccc(F)cc2)CC1)Nc1ccccc1 |  |
| inactive | inactive | 17.1 µM | 19.1 µM | COc1ccc(NC(=O)CN2CCN(S(=O)(=O)c3ccccc3F)CC2)cc1 | Ratio IC50 [7]: 1.1 |
| inactive | inactive | 8 µM | 13.6 µM | O=C(CN1CCN(S(=O)(=O)c2ccccc2F)CC1)Nc1ccc(F)cc1 |  |
| inactive | inactive |  |  | O=C(CN1CCN(S(=O)(=O)c2ccccc2F)CC1)Nc1ccc(C(=O)O)cc1 | IC50 [5]: > 100 µM; IC50 [6]: > 100 µM |
|  |  | 83 µM |  | O=C(CN1CCN(S(=O)(=O)c2cccnc2)CC1)Nc1ccn[nH]1 | IC50 [5]: > 100 µM |
| inactive | inactive |  |  | O=C(CN1CCN(S(=O)(=O)c2ccccc2F)CC1)Nc1cc[nH]n1 |  |
| inactive | inactive | 13.4 µM | 15.4 µM | COc1ccc(S(=O)(=O)N2CCN(CC(=O)Nc3ccccc3F)CC2)cc1 |  |
| inactive | inactive | 9.6 µM | 16.4 µM | O=C(CN1CCN(S(=O)(=O)c2ccccc2)CC1)Nc1ccccc1 |  |
| inactive | inactive |  |  | O=C(CN1CCN(S(=O)(=O)c2ccc(F)cc2)CC1)Nc1cc[nH]n1 |  |
| inactive | inactive | 12.4 µM | 11.2 µM | COC(=O)c1ccc(NC(=O)CN2CCN(S(=O)(=O)c3ccccc3F)CC2)cc1 |  |
